Assay outcomes: PubChem BioAssay, several laboratories
SKN-1 block: suppressors of acrylamide-induced Pgst-4::GFP reporter in worms, primary screen, SKN-1 inhibitor project, whole organism, uHTS, GFP/RFP fluorescence ratio, strain VP596 | C. elegans VP596 Pgst-4::GFP/RFP ratio, 24 h | inhibition, % at 21.8 µM | hit rate 0.49% among 360,000;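 active means interference check ratio from 0.5 to 1.5 plus GFP to RFP signal ratio inhibition reaching or exceeding a fixed threshold, cut at about 30% in these data, passing the limit was not always enough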
MPTP inh: mitochondrial permeability transition pore inhibitors, primary screen, biochemical, isolated mouse mitochondria, absorbance | Ca2+ swelling absorbance, 30 min | inhibition, % at 10 µM | hit rate 1.4% among 360,000 | AID 602449, 2012;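 active means inhibition of 50% or more, scaled per plate between neutral and stimulator controls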
GRIN3A LBD mod: binders of NR3A ligand-binding domain, primary screen, biophysical, differential scanning fluorimetry, uHTS. NR3A LBD differential scanning fluorimetry, Tm shift; 0% = protein alone, 100% = glycine-bound protein. Tm shift relative to glycine control, % at 25 µM. hit rate 2.5% among 340,000. AID 1259313, 2017;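 active means melting temperature shift of at least 10% of the positive control shift, at one fixed dose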
ADAM17 inh: ADAM17 inhibitors, primary screen, biochemical, QFRET; Disintegrin and metalloproteinase domain-containing protein 17 (Homo sapiens), P78536; recombinant ADAM17, EDANS/DABCYL FRET peptide cleavage; inhibition, % at 6.95 µM; hit rate 0.83% among 370,000; AID 720648, 2013;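 active means inhibition above the mean of compounds lying between control limits plus 3 SD, set per campaign, cut at about 8.5% in these data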
ADAM10 inh: human ADAM10 inhibitors, primary screen, biochemical, QFRET, HTS. recombinant ADAM10, EDANS/DABCYL FRET peptide cleavage, 3 h. inhibition, % at 7 µM. hit rate 0.62% among 370,000;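 active means inhibition above a per-campaign cutoff equal to the mean of compounds falling between control-based bounds plus 3 SD, cut at about 20% in these data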
Target sequence (O14672 214-748 limits assumed): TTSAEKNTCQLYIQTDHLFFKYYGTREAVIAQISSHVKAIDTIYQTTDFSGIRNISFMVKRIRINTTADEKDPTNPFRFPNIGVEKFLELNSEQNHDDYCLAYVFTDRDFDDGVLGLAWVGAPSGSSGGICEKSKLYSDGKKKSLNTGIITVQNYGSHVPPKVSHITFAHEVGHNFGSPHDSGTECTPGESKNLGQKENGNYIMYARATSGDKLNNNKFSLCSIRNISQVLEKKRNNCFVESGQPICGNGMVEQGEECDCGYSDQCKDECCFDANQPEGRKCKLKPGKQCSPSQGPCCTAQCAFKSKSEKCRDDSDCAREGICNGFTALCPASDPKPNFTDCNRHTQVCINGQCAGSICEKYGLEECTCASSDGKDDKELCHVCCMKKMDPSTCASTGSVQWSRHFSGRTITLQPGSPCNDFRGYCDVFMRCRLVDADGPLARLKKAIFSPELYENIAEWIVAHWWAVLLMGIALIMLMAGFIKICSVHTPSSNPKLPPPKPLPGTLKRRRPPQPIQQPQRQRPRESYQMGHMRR
MT1-MMP act inh: blockers of MT1-MMP proenzyme processing, primary screen, HT1080 RFP-PRO-GFP cells, GFP/RFP fluorescence; Matrix metalloproteinase-14 (Homo sapiens), P50281; GFP/RFP ratio fluorescence, overnight; percent of plate control window, DMSO zero; GFP/RFP ratio change, % at 20 µM; hit rate 0.061% among 360,000; AID 651647, 2012;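 active means GFP/RFP ratio change of at least 30% with cell ATP level not reduced by more than half and red fluorescence within 50% of control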
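Assay system: HT1080 RFP-PRO-GFP cells. Benchmarks: DMSO vehicle wells and RFP-L50D-GFP reporter cell wells. Times: overnight cell settling, then overnight compound exposure, 37 °C, 5% CO2. Compound: 20 µM single dose, 1% DMSO. Read-out basis: GFP/RFP fluorescence ratio.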
A number is an active result; - = inactive; . = no result shown. Compounds with a hit are over-represented: about 4.7% of the library has one in this group of screens.

SMILES	SKN-1 block	MPTP inh	GRIN3A LBD mod	ADAM17 inh	ADAM10 inh	MT1-MMP act inh
O=C(Nc1ccc(Cl)cn1)Nc1ccccc1F	-	-	-	-	-	-
O=C(Nc1nc2c(F)cc(F)cc2s1)C1CCN(C(=O)c2ccc(F)cc2)CC1	-	-	.	-	-	-
COc1ccc(OC)c(-c2cn(S(=O)(=O)c3ccccc3)nc2N)c1	-	-	17	-	-	-
CC1=NN2C(=N)/C(=C\c3cc(C)n(-c4ccc(C)cc4)c3C)C(=O)N=C2S1	-	-	21.8	-	-	-
O=C(CCN1C(=O)S/C(=C\c2ccc(F)cc2)C1=O)Nc1ccc(O)cc1C(=O)O	-	-	-	-	-	-
O=c1c2ccccc2nc(COc2ccccc2)n1/N=C/c1cn[nH]c1-c1ccccc1	-	-	-	-	-	-
O=C(Nc1ccc(C(=O)N2CCCCC2)cc1)Nc1cccc(Cl)c1	-	-	13.4	-	-	-
CC(C)Cn1c(=O)c2c(nc3n2CCCN3Cc2ccccc2)n(C)c1=O	-	-	-	-	-	-
O=C(N/N=C/c1c[nH]c2ccccc12)c1ccn[nH]1	-	-	10.8	-	-	-
CCCOC(=O)c1c(-c2ccccc2)nc(CC)c(C(=O)SCC)c1CCC	-	-	10	-	-	-
CC(=O)Nc1ccc(C(=O)Nc2ccc(S(=O)(=O)N3CCCCC3)cc2)cc1	-	-	23	-	-	-
CCOc1ccc(C(=O)OCC(=O)NCCNC(=O)COC(=O)c2ccc(OCC)cc2)cc1	-	-	14	-	-	-
CCOC(=O)N1CCN(CCC(=O)Nc2cccc(Br)c2)CC1	-	-	-	-	-	-
Clc1ccc(Nc2nc(-c3cccnc3)cs2)cc1	-	-	13	-	-	-
CCOc1cccc(SCc2noc(C(=O)NCC3CCCO3)c2C(=O)O)c1 (centres undefined)	-	-	17.0	-	-	-
O=C1/C(=C/c2ccc(O)c(O)c2)Oc2cc(O)ccc21	-	-	15	-	-	-
O=C1C2CCCN2C(c2ccccc2F)N1c1cccc(Cl)c1 (centres undefined)	-	-	-	-	-	-
COc1ccc(Cl)cc1-c1cc(C(=O)Nc2ccccc2)[nH]n1	-	-	.	-	-	.
Clc1ccccc1OCc1nc(-c2ccncc2)no1	-	-	-	-	-	-
CC1=C(C(=O)OC(C)C)C(c2cccnc2)C2=C(CCCC2=O)N1 (centres undefined)	-	-	-	-	-	-
CCN(c1cccc(C)c1)S(=O)(=O)c1ccc2[nH]c(=O)c(=O)[nH]c2c1	-	-	11.1	.	.	-
C#CCSc1ncc(-c2ccccc2)cn1	90.4	-	-	-	-	-
COc1ccc(NC(=O)/C=C/c2ccc(OC(F)F)cc2)cn1	-	-	-	-	-	-
O=C(/C=C/c1cc([N+](=O)[O-])ccc1OC(F)F)Nc1cccc2ccccc12	-	-	13.2	-	-	-
O=C(c1noc2c1CCCC2)N1CCN(Cc2ccccc2)CC1	-	-	-	.	.	-
SMILES	SKN-1 block	MPTP inh	GRIN3A LBD mod	ADAM17 inh	ADAM10 inh	MT1-MMP act inh
CCOc1cc(CNCCc2ccc(S(N)(=O)=O)cc2)cc(Cl)c1OCc1ccccc1	-	-	-	.	.	-
CC(=O)Nc1ccc(S(=O)(=O)N2CCSC2c2ccco2)cc1 (centres undefined)	-	-	-	-	-	-
CC1CCCN(C(=O)Cc2ccc(F)cc2)C1 (centres undefined)	-	-	-	-	-	-
Cc1ccc(C(=O)Nc2ccc(S(=O)(=O)N3CCCC3)cc2)s1	-	-	24	-	-	-
COc1cc(/C=N/NC(=O)CC2(C)OCCO2)cc(Br)c1O	-	-	37	-	-	-
COc1ccc(C(=O)Nc2nc3c(s2)Cc2cc(OC)ccc2-3)cc1	-	-	10.8	-	-	-
O=C(CNc1cccc(S(=O)(=O)N2CCCC2)c1)Nc1cccc(F)c1	-	-	-	-	-	-
Cc1ccc(SCC(=O)Nc2ccc(C(=O)Nc3ccc(O)cc3)cc2)cc1	-	-	19	-	-	-
C=CCC[C@H](Cc1ccc(F)cc1)C(=O)OC[C@H]1CCCN1C(=O)[C@@H](CC=C)CC(=O)NCCO	-	-	-	-	-	-
C/C(=N\NC1=NCCN1)c1ccccc1	-	-	-	-	-	-
CCS(=O)(=O)C1=NN2C(=N)/C(=C\c3ccc(OC(=O)c4ccco4)c(OC)c3)C(=O)N=C2S1	-	-	-	-	-	-
COc1ccc(CCN2CCCC(CN(C)C(=O)c3cc(C)oc3C)C2)cc1 (centres undefined)	-	-	-	-	-	-
CCOC(=O)c1c(N)sc2c1CCC(CC)C2 (centres undefined)	-	-	-	-	-	-
O=C(NCc1csc(-c2cccs2)n1)Nc1ccc(F)cc1F	-	-	-	-	-	-
CCOc1ccccc1N1CCN(C(=S)Nc2ccc(S(=O)(=O)Nc3ncccn3)cc2)CC1	-	-	10	-	-	-
COc1cc2c(cc1NC(=O)/C=C/c1cc(OC)c(OC)c(OC)c1)oc1ccccc12	-	-	26.9	-	-	-
O=C(COc1ccccc1Br)c1ccc2c(c1)OCO2	-	-	-	-	-	-
CCOC(=O)c1sc(=NC(=O)c2ccc(C)cc2)n(C)c1C	-	-	-	-	-	-
Cc1ccc2nc(-c3ccc(NC(=O)CSc4ccccc4)cc3)[nH]c2c1	-	-	29	-	-	-
COc1ccc(C(=O)c2ccc3oc(-c4ccc(OC)cc4)c(-c4ccc(O)cc4)c3c2)cc1	-	-	11	8.6	-	-
COc1ccc(C2CC(c3ccc(Br)cc3)=NN2C(=S)Nc2ccccc2)cc1 (centres undefined)	-	-	11	-	-	-
CC(C)(C)C(=O)Nc1ccc(S(=O)(=O)N2CCC(c3nc4ccccc4[nH]3)CC2)cc1	-	-	20	-	-	-
Cc1[nH]c2ccccc2c1Cc1n[nH]c(=S)n1C	-	-	-	-	-	-
Cc1c(C(=S)Nc2ccccc2)cnn1-c1ccccc1	-	-	15	-	-	-
S=c1[nH]nc(-c2cc(-c3ccccc3)n[nH]2)n1/N=C/c1ccc(Cl)c(Cl)c1	-	-	24	-	-	-
